Measurements as given in ChEMBL document CHEMBL1275425, “Mechanism of inhibition of human immunodeficiency virus type 1 reverse transcriptase by a stavudine analogue, 4'-ethynyl stavudine triphosphate” (Antimicrob Agents Chemother, 2008).

Assays:
[1] = target: T1, Human immunodeficiency virus type 1 reverse transcriptase (Human immunodeficiency virus 1, UniProt Q72547, M184V); experiment: Inhibition of DNA-dependent DNA polymerase activity of HIV 1 reverse transcriptase M184V mutant assessed as incorporation of 4-EdTMP by burst assay using DNA/DNA Primer/Template combination
[2] = target: Human immunodeficiency virus type 1 reverse transcriptase (Human immunodeficiency virus 1) (UniProt Q72547); experiment: Activity of RNA-dependent DNA polymerase activity of HIV 1 reverse transcriptase assessed as incorporation of 4-EdTMP by burst assay using RNA/DNA Primer/Template combination
Summary of the method: (§1)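 Purified HIV-1 RT (wild type or M184V built by site-directed mutagenesis) was preincubated with a 5′-32P-labeled primer annealed to a DNA or RNA template. It was rapidly mixed in a quench-flow at 25°C in 50 mM Tris-HCl pH 7.8 with 50 mM NaCl and MgSO4. Final: 300 nM P/T, 100 nM enzyme, 1 mM nucleotide. Reactions were EDTA-quenched at set times, run on urea-PAGE and phosphorimaged, then fitted to the burst equation.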

[3] = target: T1, Human immunodeficiency virus type 1 reverse transcriptase; experiment: Inhibition of RNA-dependent DNA polymerase activity of HIV 1 reverse transcriptase M184V mutant assessed as incorporation of 4-EdTMP by single-turnover assay using RNA/DNA Primer/Template combination
[4] = test system: Human immunodeficiency virus type 1 reverse transcriptase (Human immunodeficiency virus 1), Q72547 [M184V]; experiment: Selectivity index, ratio of Kpol/Kd for DNA-dependent DNA polymerase activity of HIV 1 reverse transcriptase M184V mutant assessed as incorporation of dTMP to Kpol/Kd for DNA-dependent DNA polymerase activity of HIV 1 reverse transcriptase reverse transcriptase M184V mutant assessed as incorporation of Ed4TMP
Summary of the method: (§2)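 Selectivity factor: the single-turnover incorporation efficiency (kpol/Kd) for dTTP divided by that for the analogue triphosphate. Both used the same RT (wild type or M184V) and the same primer/template, DNA/DNA or DNA/RNA. Kd and kpol came from hyperbolic fits of first-phase rates against nucleotide concentration, with 250 nM RT over 50 nM labeled P/T at 25°C.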

[5] = target: Human immunodeficiency virus type 1 reverse transcriptase (Human immunodeficiency virus 1) (UniProt Q72547); experiment: Selectivity index, ratio of Kpol/Kd for RNA-dependent DNA polymerase activity of HIV 1 reverse transcriptase assessed as incorporation of dTMP to Kpol/Kd for RNA-dependent DNA polymerase activity of HIV 1 reverse transcriptase reverse transcriptase assessed as incorporation of Ed4TMP; summary of the method: as §2
[6] = test system: Human immunodeficiency virus type 1 reverse transcriptase (Human immunodeficiency virus 1), Q72547 [M184V]; experiment: Ratio of Kpol/Kd for RNA-dependent DNA polymerase activity of HIV 1 reverse transcriptase M184V mutant assessed as incorporation of 4-EdTMP by burst assay using RNA/DNA Primer/Template combination
Summary of the method: (§3)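 Single-turnover rapid-quench at 25°C in Tris-HCl pH 7.8/NaCl/MgSO4 buffer, with enzyme in excess: 250 nM wild-type or M184V RT and 50 nM 5′-32P-labeled DNA/DNA or DNA/RNA primer/template. The incoming nucleotide concentration was varied. Products were resolved by urea-PAGE and phosphorimaged. First-phase rates were fitted to kobs = kpol[S]/(Kd+[S]), and efficiency was taken as kpol/Kd.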

[7] = target: T2, Human immunodeficiency virus type 1 reverse transcriptase (Human immunodeficiency virus 1, UniProt Q72547); experiment: Inhibition of DNA-dependent DNA polymerase activity of HIV 1 reverse transcriptase assessed as incorporation of 4-EdTMP by burst assay using DNA/DNA Primer/Template combination
Summary of the method: (§4)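 Rapid chemical quench-flow at 25°C in 50 mM Tris-HCl pH 7.8, 50 mM NaCl. Wt or M184V HIV-1 RT (100 nM final) was preincubated with 5′-32P-labelled primer/template (300 nM final; DNA/DNA or DNA/RNA). It was mixed with buffer containing 20 mM MgSO4 (pre-mixing) and 2 mM nucleotide triphosphate (pre-mixing). Reactions were quenched at set times with 0.5 M EDTA and products resolved by urea-PAGE with phosphorimaging. Data were fitted to the burst equation.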

[8] = test system: Human immunodeficiency virus type 1 reverse transcriptase (Human immunodeficiency virus 1), Q72547 [M184V]; experiment: Ratio of Kpol/Kd for DNA-dependent DNA polymerase activity of HIV 1 reverse transcriptase M184V mutant assessed as incorporation of 4-EdTMP by burst assay using DNA/DNA Primer/Template combination; summary of the method: as §3
[9] = target: Human immunodeficiency virus type 1 reverse transcriptase (Human immunodeficiency virus 1) (UniProt Q72547); experiment: Activity of DNA-dependent DNA polymerase activity of HIV 1 reverse transcriptase assessed as incorporation of 4-EdTMP by burst assay using DNA/DNA Primer/Template combination; summary of the method: as §1
[10] = test system: Human immunodeficiency virus type 1 reverse transcriptase (Human immunodeficiency virus 1), Q72547 [M184V]; experiment: Activity of RNA-dependent DNA polymerase activity of HIV 1 reverse transcriptase M184V mutant assessed as incorporation of 4-EdTMP by burst assay using RNA/DNA Primer/Template combination; summary of the method: as §1
[11] = test system: Human immunodeficiency virus type 1 reverse transcriptase (Human immunodeficiency virus 1), Q72547 [M184V]; experiment: Activity of DNA-dependent DNA polymerase activity of HIV 1 reverse transcriptase M184V mutant assessed as incorporation of 4-EdTMP by burst assay using DNA/DNA Primer/Template combination; summary of the method: as §1
[12] = test system: Human immunodeficiency virus type 1 reverse transcriptase (Human immunodeficiency virus 1), Q72547 [M184V]; experiment: Selectivity index, ratio of Kpol/Kd for RNA-dependent DNA polymerase activity of HIV 1 reverse transcriptase M184V mutant assessed as incorporation of dTMP to Kpol/Kd for RNA-dependent DNA polymerase activity of HIV 1 reverse transcriptase reverse transcriptase M184V mutant assessed as incorporation of Ed4TMP; summary of the method: as §2
[13] = target: Human immunodeficiency virus type 1 reverse transcriptase (Human immunodeficiency virus 1) (UniProt Q72547); experiment: Ratio of Kpol/Kd for DNA-dependent DNA polymerase activity of HIV 1 reverse transcriptase assessed as incorporation of 4-EdTMP by burst assay using DNA/DNA Primer/Template combination; summary of the method: as §3
[14] = target: Human immunodeficiency virus type 1 reverse transcriptase (Human immunodeficiency virus 1) (UniProt Q72547); experiment: Ratio of Kpol/Kd for RNA-dependent DNA polymerase activity of HIV 1 reverse transcriptase assessed as incorporation of 4-EdTMP by burst assay using RNA/DNA Primer/Template combination; summary of the method: as §3
[15] = target: Human immunodeficiency virus type 1 reverse transcriptase (Human immunodeficiency virus 1) (UniProt Q72547); experiment: Selectivity index, ratio of Kpol/Kd for DNA-dependent DNA polymerase activity of HIV 1 reverse transcriptase assessed as incorporation of dTMP to Kpol/Kd for DNA-dependent DNA polymerase activity of HIV 1 reverse transcriptase reverse transcriptase assessed as incorporation of Ed4TMP; summary of the method: as §2
[16] = target: T2, Human immunodeficiency virus type 1 reverse transcriptase; experiment: Inhibition of RNA-dependent DNA polymerase activity of HIV 1 reverse transcriptase assessed as incorporation of 4-EdTMP by burst assay using RNA/DNA Primer/Template combination; summary of the method: as §4
[17] = target: T1, Human immunodeficiency virus type 1 reverse transcriptase; experiment: Inhibition of DNA-dependent DNA polymerase activity of HIV 1 reverse transcriptase M184V mutant assessed as incorporation of d4TMP by burst assay using DNA/DNA Primer/Template combination
[18] = target: T1, Human immunodeficiency virus type 1 reverse transcriptase; experiment: Inhibition of RNA-dependent DNA polymerase activity of HIV 1 reverse transcriptase M184V mutant assessed as incorporation of d4TMP by burst assay using RNA/DNA Primer/Template combination
[19] = target: T2, Human immunodeficiency virus type 1 reverse transcriptase; experiment: Inhibition of DNA-dependent DNA polymerase activity of HIV 1 reverse transcriptase assessed as incorporation of d4TMP by burst assay using DNA/DNA Primer/Template combination
[20] = target: T2, Human immunodeficiency virus type 1 reverse transcriptase; experiment: Inhibition of RNA-dependent DNA polymerase activity of HIV 1 reverse transcriptase assessed as incorporation of d4TMP by burst assay using RNA/DNA Primer/Template combination
[21] = test system: Human immunodeficiency virus type 1 reverse transcriptase (Human immunodeficiency virus 1), Q72547 [M184V]; experiment: Activity of DNA-dependent DNA polymerase activity of HIV 1 reverse transcriptase M184V mutant assessed as incorporation of dTMP by burst assay using DNA/DNA Primer/Template combination; summary of the method: as §1
[22] = target: Human immunodeficiency virus type 1 reverse transcriptase (Human immunodeficiency virus 1) (UniProt Q72547); experiment: Ratio of Kpol/Kd for RNA-dependent DNA polymerase activity of HIV 1 reverse transcriptase assessed as incorporation of dTMP by burst assay using RNA/DNA Primer/Template combination
Summary of the method: (§5)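 Single-turnover rapid-quench assay at 25°C, Tris-HCl pH 7.8 and NaCl. Enzyme (250 nM wild-type or M184V RT) was in excess over 5′-32P-labelled DNA/DNA or DNA/RNA P/T (50 nM), with the nucleotide triphosphate concentration varied. First-phase observed rates were fitted to kobs = kpol[S]/(Kd + [S]) to obtain Kd and kpol. Incorporation efficiency was taken as kpol/Kd.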

[23] = target: T1, Human immunodeficiency virus type 1 reverse transcriptase; experiment: Inhibition of DNA-dependent DNA polymerase activity of HIV 1 reverse transcriptase M184V mutant assessed as incorporation of dTMP by burst assay using DNA/DNA Primer/Template combination
Summary of the method: (§6)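 Pre-steady-state burst assay by rapid chemical quench at 25°C. Wild-type or M184V HIV-1 RT was preincubated with 5′-32P-labelled primer annealed to a DNA or RNA template. Final conditions were 100 nM enzyme, 300 nM P/T, and 1 mM nucleotide in 50 mM Tris-HCl pH 7.8 with 50 mM NaCl and MgSO4. Reactions were quenched with EDTA and products resolved by urea-PAGE with phosphorimaging. Data were fitted to the burst equation to give amplitude, kob and kss.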

[24] = target: Human immunodeficiency virus type 1 reverse transcriptase (Human immunodeficiency virus 1) (UniProt Q72547); experiment: Ratio of Kpol/Kd for DNA-dependent DNA polymerase activity of HIV 1 reverse transcriptase assessed as incorporation of dTMP by burst assay using DNA/DNA Primer/Template combination; summary of the method: as §5
[25] = target: T2, Human immunodeficiency virus type 1 reverse transcriptase; experiment: Inhibition of RNA-dependent DNA polymerase activity of HIV 1 reverse transcriptase assessed as incorporation of dTMP by burst assay using RNA/DNA Primer/Template combination; summary of the method: as §6
[26] = target: T1, Human immunodeficiency virus type 1 reverse transcriptase; experiment: Inhibition of RNA-dependent DNA polymerase activity of HIV 1 reverse transcriptase M184V mutant assessed as incorporation of dTMP by burst assay using RNA/DNA Primer/Template combination; summary of the method: as §6
[27] = test system: Human immunodeficiency virus type 1 reverse transcriptase (Human immunodeficiency virus 1), Q72547 [M184V]; experiment: Ratio of Kpol/Kd for RNA-dependent DNA polymerase activity of HIV 1 reverse transcriptase M184V mutant assessed as incorporation of dTMP by burst assay using RNA/DNA Primer/Template combination; summary of the method: as §5
[28] = test system: Human immunodeficiency virus type 1 reverse transcriptase (Human immunodeficiency virus 1), Q72547 [M184V]; experiment: Ratio of Kpol/Kd for DNA-dependent DNA polymerase activity of HIV 1 reverse transcriptase M184V mutant assessed as incorporation of dTMP by burst assay using DNA/DNA Primer/Template combination; summary of the method: as §5
[29] = target: Human immunodeficiency virus type 1 reverse transcriptase (Human immunodeficiency virus 1) (UniProt Q72547); experiment: Activity of DNA-dependent DNA polymerase activity of HIV 1 reverse transcriptase assessed as incorporation of dTMP by burst assay using DNA/DNA Primer/Template combination; summary of the method: as §1
[30] = target: T2, Human immunodeficiency virus type 1 reverse transcriptase; experiment: Inhibition of DNA-dependent DNA polymerase activity of HIV 1 reverse transcriptase assessed as incorporation of dTMP by burst assay using DNA/DNA Primer/Template combination; summary of the method: as §6
[31] = test system: Human immunodeficiency virus type 1 reverse transcriptase (Human immunodeficiency virus 1), Q72547 [M184V]; experiment: Activity of RNA-dependent DNA polymerase activity of HIV 1 reverse transcriptase M184V mutant assessed as incorporation of dTMP by burst assay using RNA/DNA Primer/Template combination; summary of the method: as §6
[32] = target: Human immunodeficiency virus type 1 reverse transcriptase (Human immunodeficiency virus 1) (UniProt Q72547); experiment: Activity of RNA-dependent DNA polymerase activity of HIV 1 reverse transcriptase assessed as incorporation of dTMP by burst assay using RNA/DNA Primer/Template combination; summary of the method: as §1

C#C[C@@]1(COP(=O)(O)OP(=O)(O)OP(=O)(O)O)C=C[C@H](n2cc(C)c(=O)[nH]c2=O)O1
Kd [1]: 168 µM | Activity [2]: 11.7 s⁻¹ | Kd [3]: 43.4 µM | Ratio [4]: 2.8 | Ratio [5]: 0.97 | Ratio [6]: 0.22 µM⁻¹ s⁻¹ | Kd [7]: 15.8 µM | Ratio [8]: 0.11 µM⁻¹ s⁻¹ | Activity [9]: 12.1 s⁻¹ | Activity [10]: 9.7 s⁻¹ | Activity [11]: 18.9 s⁻¹ | Ratio [12]: 1.3 | Ratio [13]: 0.77 µM⁻¹ s⁻¹ | Ratio [14]: 1 µM⁻¹ s⁻¹ | Ratio [15]: 1.9 | Kd [16]: 11.4 µM

Cc1cn([C@H]2C=C[C@@H](COP(=O)(O)OP(=O)(O)OP(=O)(O)O)O2)c(=O)[nH]c1=O [STAVUDINE TRIPHOSPHATE]
Kd [17]: 605 µM | Kd [18]: 232 µM | Kd [19]: 48 µM | Kd [20]: 40.8 µM

Cc1cn([C@H]2C[C@H](O)[C@@H](COP(=O)(O)OP(=O)(O)OP(=O)(O)O)O2)c(=O)[nH]c1=O [DEOXYTHYMIDINE_TRIPHOSPHATE]
Activity [21]: 22.4 s⁻¹ | Ratio [22]: 0.97 µM⁻¹ s⁻¹ | Kd [23]: 73.2 µM | Ratio [24]: 1.47 µM⁻¹ s⁻¹ | Kd [25]: 67.1 µM | Kd [26]: 144 µM | Ratio [27]: 0.29 µM⁻¹ s⁻¹ | Ratio [28]: 0.31 µM⁻¹ s⁻¹ | Activity [29]: 22.6 s⁻¹ | Kd [30]: 15.4 µM | Activity [31]: 41.7 s⁻¹ | Activity [32]: 65 s⁻¹
